pIC50: −log10 of the molar value.
How the values were obtained:
[1] = molecular target: Phosphatidylinositol 4,5-bisphosphate 3-kinase catalytic subunit gamma isoform (Homo sapiens, UniProt P48736); experiment: Inhibition of human PI3Kgamma using PIP2 as substrate by HTRF assay in presence of biotin-PIP3
How it was run: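 HTRF enzyme assay: PI3Kγ added to mix of ATP, MgCl2 and PIP2 substrate (apparent Km 200 µM ATP, 15 µM PIP2). PIP3 product read by displacement of biotin-PIP3 from Eu-anti-GST antibody/GST-GRP1 PH domain/biotin-PIP3/streptavidin-APC complex. Primary screen at 10 µM, hits >2 SD from mean; confirmation in triplicate at 10 µM; dose response as pIC50.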

[2] = molecular target: PI3-kinase p110-delta/p85-alpha (Homo sapiens, UniProt O00329); experiment: Inhibition of human full length recombinant His-tagged PIK3CD/PIK3R1 expressed in baculovirus expression system after 60 mins by LanthaScreen Eu binding assay in presence of kinase tracer 314
PI3-kinase p110-delta/p85-alpha, sequence (P27986 whole entry): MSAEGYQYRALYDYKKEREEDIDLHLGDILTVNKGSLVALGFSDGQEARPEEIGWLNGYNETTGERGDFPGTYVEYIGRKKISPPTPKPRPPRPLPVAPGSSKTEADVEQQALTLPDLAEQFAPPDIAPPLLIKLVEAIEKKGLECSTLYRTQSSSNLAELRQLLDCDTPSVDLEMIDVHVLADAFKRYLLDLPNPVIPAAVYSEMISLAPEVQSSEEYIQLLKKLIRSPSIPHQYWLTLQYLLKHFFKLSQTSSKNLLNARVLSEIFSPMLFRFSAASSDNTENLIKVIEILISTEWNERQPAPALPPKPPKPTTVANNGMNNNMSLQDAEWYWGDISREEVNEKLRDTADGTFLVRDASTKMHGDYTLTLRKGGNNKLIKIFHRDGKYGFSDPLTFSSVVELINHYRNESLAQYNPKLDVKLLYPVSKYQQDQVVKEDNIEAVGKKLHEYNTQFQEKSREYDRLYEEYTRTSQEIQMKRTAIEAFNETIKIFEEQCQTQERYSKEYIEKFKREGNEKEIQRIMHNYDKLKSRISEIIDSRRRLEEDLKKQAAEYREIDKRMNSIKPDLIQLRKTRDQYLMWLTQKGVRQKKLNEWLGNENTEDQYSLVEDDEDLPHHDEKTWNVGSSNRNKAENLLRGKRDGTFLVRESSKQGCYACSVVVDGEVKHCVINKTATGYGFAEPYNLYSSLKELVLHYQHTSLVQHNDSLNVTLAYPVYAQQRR
PI3-kinase p110-delta/p85-alpha, sequence (O00329 whole entry): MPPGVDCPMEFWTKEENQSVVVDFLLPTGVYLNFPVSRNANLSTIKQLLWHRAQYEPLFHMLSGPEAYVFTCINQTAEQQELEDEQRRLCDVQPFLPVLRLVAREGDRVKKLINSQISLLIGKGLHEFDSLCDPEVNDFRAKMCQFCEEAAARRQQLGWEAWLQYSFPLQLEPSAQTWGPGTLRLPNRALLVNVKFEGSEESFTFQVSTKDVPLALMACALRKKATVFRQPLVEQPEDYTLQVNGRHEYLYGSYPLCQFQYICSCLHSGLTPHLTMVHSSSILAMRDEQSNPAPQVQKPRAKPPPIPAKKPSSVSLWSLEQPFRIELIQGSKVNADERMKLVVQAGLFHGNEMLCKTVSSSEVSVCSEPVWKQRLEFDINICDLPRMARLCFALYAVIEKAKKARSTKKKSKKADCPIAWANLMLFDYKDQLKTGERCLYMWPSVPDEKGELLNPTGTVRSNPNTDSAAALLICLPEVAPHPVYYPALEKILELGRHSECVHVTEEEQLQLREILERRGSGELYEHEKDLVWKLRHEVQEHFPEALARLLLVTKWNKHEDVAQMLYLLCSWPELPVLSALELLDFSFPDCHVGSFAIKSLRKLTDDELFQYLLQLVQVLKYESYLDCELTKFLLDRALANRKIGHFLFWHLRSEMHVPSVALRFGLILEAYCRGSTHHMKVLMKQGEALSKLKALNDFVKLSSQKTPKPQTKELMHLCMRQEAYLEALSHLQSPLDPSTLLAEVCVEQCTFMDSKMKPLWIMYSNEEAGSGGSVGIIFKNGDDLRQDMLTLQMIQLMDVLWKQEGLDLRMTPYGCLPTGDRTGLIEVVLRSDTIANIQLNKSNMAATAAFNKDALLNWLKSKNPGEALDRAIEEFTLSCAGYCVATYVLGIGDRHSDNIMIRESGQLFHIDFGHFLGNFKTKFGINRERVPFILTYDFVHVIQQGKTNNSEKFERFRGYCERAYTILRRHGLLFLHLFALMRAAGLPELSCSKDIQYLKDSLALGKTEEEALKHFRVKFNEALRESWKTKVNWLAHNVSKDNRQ
How it was run: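 Binding displacement in 50 mM HEPES pH 7.5, 10 mM MgCl2, 1 mM EGTA, 0.01% Brij-35. Enzyme 0.5 nM with Eu-anti-GST antibody 2 nM added to pre-spotted compound, then tracer 314 10 nM (all final). Controls omit enzyme. 60 min at room temperature; TR-FRET read at excitation 320 nm, emission 615/665 nm. Results as pIC50.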

Phosphatidylinositol 4,5-bisphosphate 3-kinase catalytic subunit gamma isoform, sequence (P48736 whole entry, the tested form may be a part, canonical isoform): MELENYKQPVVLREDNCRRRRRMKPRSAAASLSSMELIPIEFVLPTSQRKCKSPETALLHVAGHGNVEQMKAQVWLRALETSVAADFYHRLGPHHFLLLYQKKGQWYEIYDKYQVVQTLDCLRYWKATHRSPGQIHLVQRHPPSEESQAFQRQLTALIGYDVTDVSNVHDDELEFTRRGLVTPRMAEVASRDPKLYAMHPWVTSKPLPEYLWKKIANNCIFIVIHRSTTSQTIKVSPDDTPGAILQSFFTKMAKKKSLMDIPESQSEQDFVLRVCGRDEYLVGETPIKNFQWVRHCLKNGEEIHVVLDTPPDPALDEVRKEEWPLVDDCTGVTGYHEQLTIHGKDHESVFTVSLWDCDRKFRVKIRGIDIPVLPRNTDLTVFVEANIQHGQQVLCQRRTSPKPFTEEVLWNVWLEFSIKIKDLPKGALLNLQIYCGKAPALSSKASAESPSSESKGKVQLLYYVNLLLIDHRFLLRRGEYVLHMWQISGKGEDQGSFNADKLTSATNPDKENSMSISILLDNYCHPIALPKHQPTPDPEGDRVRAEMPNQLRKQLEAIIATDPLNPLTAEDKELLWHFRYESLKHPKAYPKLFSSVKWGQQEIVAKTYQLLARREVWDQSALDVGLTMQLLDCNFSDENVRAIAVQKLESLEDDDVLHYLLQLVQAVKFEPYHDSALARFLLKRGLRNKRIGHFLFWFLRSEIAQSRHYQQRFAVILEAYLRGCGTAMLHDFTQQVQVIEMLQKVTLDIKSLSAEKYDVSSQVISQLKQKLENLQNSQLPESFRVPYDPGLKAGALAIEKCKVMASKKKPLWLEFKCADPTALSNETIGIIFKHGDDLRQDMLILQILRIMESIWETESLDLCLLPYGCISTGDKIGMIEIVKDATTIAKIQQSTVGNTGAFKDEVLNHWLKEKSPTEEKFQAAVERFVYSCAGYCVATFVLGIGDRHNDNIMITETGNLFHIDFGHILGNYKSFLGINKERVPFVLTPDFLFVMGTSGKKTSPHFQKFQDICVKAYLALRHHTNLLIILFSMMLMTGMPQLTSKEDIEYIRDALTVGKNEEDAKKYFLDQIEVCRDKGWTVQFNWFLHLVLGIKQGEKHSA

SMILES: COc1cc(Nc2ccn3ncc(-c4cccc(C(N)=O)c4)c3n2)cc(OC)c1OC
- pIC50 [1]: 5.21

SMILES: COc1cc(-c2cnn3ccc(Nc4ccc(C(C)C)cc4)nc23)ccc1O
- pIC50 [1]: 5.62

SMILES: NC(=O)c1nc(-c2ccc3ncccc3c2)nc2c1[nH]c(=O)n2CCc1ccccc1
- pIC50 [2]: 5.61

SMILES: CN1CCC(NCc2ccc(Nc3ncc4cnn([C@H]5C[C@@H]6CC[C@H]5C6)c4n3)cc2)CC1
- pIC50 [2]: 6.47

SMILES: CN(Cc1ccccc1)c1ncnc2ccc(Br)cc12
- pIC50 [2]: 5.16

SMILES: Cc1nn(-c2ccccc2)c2c1-c1nc(N)ncc1CC2
- pIC50 [2]: 5.09

SMILES: Cc1nc2ccc(Cl)cn2c1-c1ccnc(N)n1
- pIC50 [2]: 5.59

SMILES: COc1cncc(-c2cnn3ccc(NC4CCC(O)CC4)nc23)c1 (stereo unspecified)
- pIC50 [1]: 5.24

SMILES: c1cncc(CCNc2ccc3ncc(-c4cc5ccccc5s4)n3n2)c1
- pIC50 [2]: 5.19

SMILES: Clc1ccc2ncnc(NCCOc3ccccc3)c2c1
- pIC50 [2]: 5.26

SMILES: FC(F)(F)c1cc(Nc2nc3ccccc3s2)cc(C(F)(F)F)c1
- pIC50 [1]: 5.26

SMILES: c1ccc(CSc2nc(N3CCOCC3)c3sccc3n2)cc1
- pIC50 [2]: 5.42

SMILES: O=C(C1CC=CCC1)N1CCCC(c2n[nH]c3ncccc23)C1 (stereo unspecified)
- pIC50 [2]: 5.07

SMILES: Cn1ccc2cc(-c3cnc4cnc(-c5cccc(C(N)=O)c5)cn34)ccc21
- pIC50 [2]: 6.37

SMILES: COc1cc(-c2cnc3ccc(NCc4ccco4)nn23)ccc1O
- pIC50 [1]: 5.16

SMILES: Clc1ccc2ncnc(NCCCc3ccccc3)c2c1
- pIC50 [2]: 5.50

— ChEMBL document CHEMBL3813684, “A Prospective Virtual Screening Study: Enriching Hit Rates and Designing Focus Libraries To Find Inhibitors of PI3Kδ and PI3Kγ” (J Med Chem, 2016)
